FLuc inhib CS: counter-screen for luciferase assay inhibitors: firefly luciferase inhibition; P08659; ATPLite firefly luciferase biochemical luminescence, 10 min; inhibition, % at 10 µM; 1.5% of 200,000 active; AID 1006;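 active means inhibition above about 50% when tested at 10 µM, limit read from the data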
Target sequence (P08659 whole entry, looked up): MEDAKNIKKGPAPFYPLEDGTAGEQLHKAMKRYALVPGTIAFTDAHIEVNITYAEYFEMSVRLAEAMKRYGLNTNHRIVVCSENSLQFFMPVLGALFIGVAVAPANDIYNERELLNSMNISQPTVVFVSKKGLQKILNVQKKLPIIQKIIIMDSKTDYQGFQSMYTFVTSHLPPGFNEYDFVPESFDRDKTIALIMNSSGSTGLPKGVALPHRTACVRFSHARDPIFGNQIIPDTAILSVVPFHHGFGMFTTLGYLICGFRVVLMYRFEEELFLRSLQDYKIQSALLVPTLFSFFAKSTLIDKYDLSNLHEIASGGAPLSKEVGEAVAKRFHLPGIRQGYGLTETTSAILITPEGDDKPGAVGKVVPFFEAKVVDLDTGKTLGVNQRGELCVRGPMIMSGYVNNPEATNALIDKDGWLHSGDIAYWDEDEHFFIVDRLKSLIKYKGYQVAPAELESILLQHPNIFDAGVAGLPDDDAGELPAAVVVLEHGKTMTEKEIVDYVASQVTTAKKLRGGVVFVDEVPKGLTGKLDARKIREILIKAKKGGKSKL
FLuc act counter: affects firefly luciferase, flagging false hits in luciferase stimulation screens; P08659; ATPlite luciferase biochemical, luminescence, 10 min; 0 = ATP-free wells, 1 = DMSO control; activation factor at 10 µM; 200,000 tested, under 10 active;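 active means luciferase activation factor, scaled between plate controls, of at least 2 with compound at 10 µM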
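Material: Luciferase/luciferin reagent mix; Doses: test compounds dosed from 2 mM stocks in 100% DMSO; Schedule: 10 min incubation after luciferase reagent addition, room temperature; Measured by: luminescence from luciferase reaction; Read-out: luminescence gain marking luciferase activators.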
TRAIL sens C8: sensitizes caspase-8 expressing cells to TRAIL; NB7+C8 cells + TRAIL, ATPlite viability luminescence; inhibition (viability loss, TRAIL sensitization), % at 10 µM; 1% of 360,000 active; AID 624354;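 active means compounds causing at least 50% loss of cell viability in the single-dose screen, relative to plate controls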
APP 5'UTR act: activates APP 5'UTR luciferase reporter | 1% of 190,000 active | SH-SY5Y APP 5'UTR luciferase reporter, luminescence; zero percent = DMSO vehicle wells | activation, % at 2 µM | AID 1276;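 active means activation above a set limit, based on mean plus 3 SD of controls, cut at about 140% in these data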
PPC-1+TRAIL kill: kills PPC-1 cancer cells in the presence of TRAIL | cell killing (% activity), % at 4 µM or 5 µM | PPC-1 cells + TRAIL, ATPLite viability luminescence | 0.41% of 220,000 active;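 active means cell killing above 50% in the first pass at 4 µM, then a duplicate retest at 5 µM averaging 50% or more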
NF-kB expr up: raises NF-kB expression in human neuronal cells; NF-kB reporter expression; stronger effect = higher value; fold change at 12.5 µM; 1.6% of 190,000 active; AID 1239; in the data active means fold change above about 3.3
Each line names hits and unclear results; the compound was inactive in the other large screens. Sampled rows, rich in hits. Any-hit rate of the full collection: about 2.2%.

CNC1=C(N(C(C)=O)c2ccc(Br)cc2)C(=O)c2ccccc2C1=O	TRAIL sens C8 92, PPC-1+TRAIL kill 68
O=c1cc(O)c(-c2ccccc2Cl)c(Cl)[nH]1	none
Cc1cc(C)n(-c2ccc(C(=O)Nc3nc4ccccc4s3)cc2)n1	NF-kB expr up 3.9
Cc1ccc(OCc2nc(-c3cccs3)no2)c([N+](=O)[O-])c1	FLuc inhib CS 60.9, APP 5'UTR act 197.9, NF-kB expr up 11.2
CS(=O)(=O)c1ccc(C(=O)Nc2ccc(N3CCOCC3)cc2)c(Cl)c1	none
Cc1ccc2nc(-c3cc(-c4ccccc4)no3)cn2c1	TRAIL sens C8 57.1 (no result: FLuc inhib CS, FLuc act counter, APP 5'UTR act, NF-kB expr up)
CS(=O)(=O)c1ncc(Cl)c(C(=O)Nc2ccc(OC(F)F)cc2)n1	TRAIL sens C8 72.4 (no result: FLuc inhib CS, FLuc act counter, APP 5'UTR act, PPC-1+TRAIL kill, NF-kB expr up)
Cc1ccc(OCc2nc(-c3ccccc3)no2)c(C)c1	NF-kB expr up 5.15
CCOC(=O)CSc1nnc(NC(=O)c2ccc3c(c2)OCO3)s1	TRAIL sens C8 70 (no result: FLuc inhib CS, FLuc act counter, APP 5'UTR act, PPC-1+TRAIL kill, NF-kB expr up)
CC(C)c1nnc(NC(=O)c2ccc3c(c2)OCO3)s1	FLuc inhib CS 51, APP 5'UTR act 148, NF-kB expr up 4.8
CC(=O)Oc1ccc(C(=O)NC(C)CCc2ccccc2)cc1 (stereo unspecified)	none (no result: FLuc inhib CS, FLuc act counter, APP 5'UTR act, PPC-1+TRAIL kill, NF-kB expr up)
COc1ccccc1-c1nnc(-c2ccc(C)cc2)o1	TRAIL sens C8 53.1 (no result: FLuc inhib CS, FLuc act counter, APP 5'UTR act, PPC-1+TRAIL kill, NF-kB expr up)
Brc1ccc(-c2cn3nc4c(nc3n2)CCCC4)cc1	APP 5'UTR act 186
Cc1ccc(NC(=O)CSc2nnc(-c3ccncc3)o2)cc1	none
CS(=O)(=O)N(CC(=O)NCCSCc1ccccc1Cl)c1ccc(F)cc1	none (no result: FLuc inhib CS, FLuc act counter, APP 5'UTR act, PPC-1+TRAIL kill, NF-kB expr up)
Cn1c(=O)c2sccc2n2c(CCCC(=O)NCc3ccco3)nnc12	none (no result: FLuc inhib CS, FLuc act counter, APP 5'UTR act, PPC-1+TRAIL kill, NF-kB expr up)
O=C1C(Cl)=C(NCCc2ccccc2)C(=O)c2ccccc21	none (no result: FLuc inhib CS, FLuc act counter, APP 5'UTR act, PPC-1+TRAIL kill, NF-kB expr up)
CCn1c(-c2ccccc2)c(C(=O)CCl)c2ccccc21	none
CCC(=O)N(C1=C(NC)C(=O)c2ccccc2C1=O)C(C)C	none
Cc1ccc(C2C(C#N)=C(N)Oc3cc4c(cc32)OCO4)cc1 (stereo unspecified)	none
Cc1ccc(/C=C/C(=O)Nn2cnnc2)cc1	none
O=C(N/N=C/c1cn(-c2ccccc2)nc1-c1cccs1)c1ccncc1	none
O=C(Nc1nc(=O)c2ccccc2s1)c1ccc(Cl)cc1	TRAIL sens C8 66.8
Cc1nc2cc(NC(=O)c3ccc(Br)s3)ccc2s1	TRAIL sens C8 62.8 (no result: FLuc inhib CS, FLuc act counter, APP 5'UTR act, PPC-1+TRAIL kill, NF-kB expr up)
COc1ccc(/C(N)=N/OC(=O)CCC2CCCC2)cc1OC	none (no result: FLuc inhib CS, FLuc act counter, APP 5'UTR act, PPC-1+TRAIL kill, NF-kB expr up)
Cc1cccc(OCCN2C(=O)C(=O)c3cc(C)ccc32)c1	NF-kB expr up 3.8 (no result: PPC-1+TRAIL kill)
N/C(=N/OC(=O)c1ccccc1Cl)c1nonc1N	FLuc inhib CS 52.2, NF-kB expr up 4.89
COc1ccc(OC)c(NC(=O)NNS(=O)(=O)c2ccc(C)cc2C)c1	none (no result: FLuc inhib CS, FLuc act counter, APP 5'UTR act, PPC-1+TRAIL kill, NF-kB expr up)
Cc1ccc(CNS(=O)(=O)c2ccc(CN3C(=O)c4cccnc4C3=O)s2)o1	none (no result: FLuc inhib CS, FLuc act counter, APP 5'UTR act, PPC-1+TRAIL kill, NF-kB expr up)
COc1ccc(C(=O)O/N=C(\C)c2ccccc2)cc1	FLuc inhib CS 90.3
CC(=O)Nc1sc(C)c(C)c1C(=O)OCC(=O)N(C)c1c(N)n(Cc2ccccc2)c(=O)[nH]c1=O	none (no result: FLuc inhib CS, FLuc act counter, APP 5'UTR act, PPC-1+TRAIL kill, NF-kB expr up)
CCOC(=O)c1c(C)oc2c1c(C(c1cccnc1)N1CCOCC1)c(O)c1ccccc12 (stereo unspecified)	NF-kB expr up 3.6
Clc1ccc(-c2cc(-c3ccccc3)on2)cc1	none (no result: FLuc inhib CS, FLuc act counter, APP 5'UTR act, PPC-1+TRAIL kill, NF-kB expr up)
Cc1cc(/C(N)=N/OC(=O)c2ccccc2Cl)no1	TRAIL sens C8 61.2 (no result: FLuc inhib CS, FLuc act counter, APP 5'UTR act, NF-kB expr up)
O=C(c1ccccc1)c1nnc(-c2ccccc2F)o1	FLuc inhib CS 77.7, NF-kB expr up 9.75
Cc1ccc(C(=O)CSc2nnc3ccccn23)c(C)c1	APP 5'UTR act 167.4, NF-kB expr up 4.08
N/C(=N\N=C\c1cccc(O)c1)c1nonc1N	APP 5'UTR act 154.8, NF-kB expr up 8.69
COC(=O)C1CCN(c2ccc(C(N)=O)cc2[N+](=O)[O-])CC1	none
O=C1/C(=N\S(=O)(=O)c2cccs2)C([n+]2cccc(Cc3ccccc3)c2)=C([O-])c2ccccc21	TRAIL sens C8 48.0 (no result: FLuc inhib CS, FLuc act counter, APP 5'UTR act, NF-kB expr up)
COc1ccc2oc(=Nc3ccccc3)c(-c3nc4ccccc4[nH]3)cc2c1	FLuc inhib CS 61, TRAIL sens C8 63, APP 5'UTR act 138, PPC-1+TRAIL kill 61, NF-kB expr up 4.2
O=C(N/N=C/c1ccc(OC(F)F)cc1)C1=COCCO1	FLuc inhib CS 68
CC(/C=N/Nc1nc2ccccc2[nH]1)=C\c1ccccc1	FLuc inhib CS 72.0, APP 5'UTR act 172.4, NF-kB expr up 8.6
CCn1c(C)nc2cc(C(=O)N/N=C/c3ccccc3C)ccc21	FLuc inhib CS 53, NF-kB expr up 3.9
